These results are taken from PMC4306527 (Journal of medicinal chemistry, 2014).

Where “and” joins values, the source holds several entries; their conditions need not be identical. Identical values can stand only once.

Series [1] deals with rCB1 receptor (rat brain membranes) (Rattus norvegicus, UniProt P20272). As to the kind of experiment: Radioligand competition binding, rat brain CB1, [3H]CP-55,940.
Series [2] has as its system rats. As to conditions: sc, data published previously; cited from earlier work.
For another series, the system named is male CD-1 mice. Kind of series: Tail-flick withdrawal. The format is in vivo, mouse. To be noted: 0.3 and 1.0 mg/kg ip, descending phase 180 and 360 min.
For series [3], the system named is rats. As to the kind of experiment: Hypothermia testing in rats. The format is in vivo, rat. The gist of the method: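 Female Sprague–Dawley rats (250–350 g, n = 6/group), reused with ≥5 days between sessions. Test compound was dissolved in 20% ethanol/20% alkamuls/60% saline, then diluted with saline. Temperature was taken by a thermistor probe at 6 cm depth in minimally restrained, isolated rats. Two baselines 15 min apart; injected after the second; read every 30 min to 3 h, then hourly to 6 h. ED50 = dose lowering temperature 3 °C.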

Another series has as its target mCB2 receptor (Mus musculus, UniProt P47936). Kind of series: Radioligand competition binding, mouse CB2 in HEK293 membranes, [3H]CP-55,940. On the technique in general: Loss of bound radioactivity is the signal in a displacement assay; it reports binding, not function.
Another series deals with hCB2 receptor (Homo sapiens, UniProt P34972). Kind of series: Radioligand competition binding, human CB2 in HEK293 membranes, [3H]CP-55,940.
The subject of the next series is mouse plasma esterases. As to the kind of experiment: In vitro plasma stability toward mouse plasma esterases. As to conditions: 200 μM in mouse plasma, 37 °C; Stable = no observable hydrolysis within 5 h. It is filed as in vitro ADME. The gist of the method: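 Test compound at 200 μM in mouse plasma, incubated at 37 °C with 100 rpm shaking. Samples taken at various time points were diluted 1:4 in acetonitrile and centrifuged to remove protein. Supernatant was analysed by HPLC on a C18 column. Half-life came from an exponential decay fit.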

mCB2 receptor, sequence (P47936 whole entry): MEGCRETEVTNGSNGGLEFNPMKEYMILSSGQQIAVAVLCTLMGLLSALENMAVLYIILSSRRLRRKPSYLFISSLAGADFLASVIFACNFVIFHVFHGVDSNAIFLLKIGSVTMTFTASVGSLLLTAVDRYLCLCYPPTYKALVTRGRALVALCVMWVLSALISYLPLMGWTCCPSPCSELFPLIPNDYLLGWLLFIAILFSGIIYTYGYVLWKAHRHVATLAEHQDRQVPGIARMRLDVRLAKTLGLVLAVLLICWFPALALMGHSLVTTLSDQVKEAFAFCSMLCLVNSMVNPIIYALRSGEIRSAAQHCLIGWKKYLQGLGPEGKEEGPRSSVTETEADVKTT
rCB1 receptor (rat brain membranes), sequence (P20272 whole entry): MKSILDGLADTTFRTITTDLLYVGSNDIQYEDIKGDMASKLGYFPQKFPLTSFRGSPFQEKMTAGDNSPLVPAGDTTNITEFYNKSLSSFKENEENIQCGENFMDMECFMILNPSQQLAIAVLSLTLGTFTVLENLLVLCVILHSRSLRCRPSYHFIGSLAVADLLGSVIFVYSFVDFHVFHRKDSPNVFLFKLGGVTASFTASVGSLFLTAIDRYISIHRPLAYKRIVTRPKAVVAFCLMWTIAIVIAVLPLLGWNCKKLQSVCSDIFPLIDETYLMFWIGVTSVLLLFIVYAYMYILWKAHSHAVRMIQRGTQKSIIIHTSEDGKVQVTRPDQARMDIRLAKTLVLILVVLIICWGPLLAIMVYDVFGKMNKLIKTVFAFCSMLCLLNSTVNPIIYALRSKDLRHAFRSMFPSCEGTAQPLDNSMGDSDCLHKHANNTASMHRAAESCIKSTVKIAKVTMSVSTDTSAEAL
hCB2 receptor, sequence (P34972 whole entry): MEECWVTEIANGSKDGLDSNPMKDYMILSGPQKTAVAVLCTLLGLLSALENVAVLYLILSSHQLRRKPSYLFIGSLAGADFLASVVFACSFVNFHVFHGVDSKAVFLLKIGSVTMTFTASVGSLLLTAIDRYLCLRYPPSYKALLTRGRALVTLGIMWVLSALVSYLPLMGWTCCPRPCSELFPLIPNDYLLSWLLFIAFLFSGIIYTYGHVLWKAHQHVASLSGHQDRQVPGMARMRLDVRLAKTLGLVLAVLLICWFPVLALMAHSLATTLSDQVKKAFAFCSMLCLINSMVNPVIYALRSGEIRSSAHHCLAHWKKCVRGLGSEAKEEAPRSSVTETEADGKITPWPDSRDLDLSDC

Regarding `CC1=CC[C@@H]2[C@@H](C1)c1c(O)cc(C(C)(C)C(=O)OCCCCn3ccnc3)cc1OC2(C)C` [Compound 9d, 2-[(6aR,10aR)-6a,7,10,10a-Tetrahydro-1-hydroxy-6,6,9-trimethyl-6H-dibenzo[b,d]pyran-3-yl]-2-methyl-propanoic Acid 4-(1H-Imidazol-1-yl)butyl Ester], the “fold reduction of CB1 affinity relative to 10b” value in series [1] was ~ 8 fold.
For `CCCCCCC(C)(C)c1cc(O)c2c(c1)OC(C)(C)[C@@H]1CC=C(C)C[C@@H]21` [(−)-Δ^8-THC-DMH, (−)-Δ^8-THC-dimethylheptyl], the “ED50 (dose required to reduce temperature by 3 °C)” value in the series on rats [2] is reported as 0.29 mg/kg.
In the case of `CC1=CC[C@@H]2[C@@H](C1)c1c(O)cc(C(C)(C)C(=O)OCCCC#N)cc1OC2(C)C` [Compound 10a, 2-[(6aR,10aR)-6a,7,10,10a-Tetrahydro-1-hydroxy-6,6,9-trimethyl-6H-dibenzo[b,d]pyran-3-yl]-2-methyl-propanoic Acid 3-Cyano-propyl Ester], the “offset of the analgesia effect compared to 2b” value in the series with male CD-1 mice is reported as “significantly faster”. For the same compound, in the series with rats [3] (0.1 mg/kg sc, from average baseline of 37.8 ± 0.1 °C), the “reduction of body temperature” value was found to be 4.5 ± 0.5 °C. For the same compound, the “fold more potent than (−)-Δ^8-THC-DMH and/or 2b” value in the series with rats [3] (hypothermia) was 8–10 fold and 10 fold.
Turning to `CCOC(=O)C(C)(C)c1cc(O)c2c(c1)OC(C)(C)[C@@H]1CC=C(C)C[C@@H]21` [Compound 8b, 2-[(6aR,10aR)-6a,7,10,10a-Tetrahydro-1-hydroxy-6,6,9-trimethyl-6H-dibenzo[b,d]pyran-3-yl]-2-methyl-propanoic Acid Ethyl Ester], the “fold higher binding affinity for mCB2 compared to (−)-Δ^8-THC” value on mCB2 receptor was determined as 78 fold. For the same compound, the “fold higher binding affinity for hCB2 compared to (−)-Δ^8-THC” value on hCB2 receptor is 24 fold.
For the compound `CCCCCNC(=O)C(C)(C)c1cc(O)c2c(c1)OC(C)(C)[C@@H]1CC=C(C)C[C@@H]21` [Compound 18, 2-[(6aR,10aR)-6a,7,10,10a-Tetrahydro-1-hydroxy-6,6,9-trimethyl-6H-dibenzo[b,d]pyran-3-yl]-2-methyl-N-pentylpropanamide], in the series with mouse plasma esterases, the “mouse plasma t1/2” value is recorded as “Stable ^e”.
